Test results: ChEMBL document CHEMBL5230173, “Site-directed late-stage diversification of macrocyclic nannocystins facilitating anticancer SAR and mode of action studies” (RSC Med Chem, 2023); call rule not given here

Columns and labels:
HCT-116 [1] = assay: Antiproliferative activity against human HCT-116 cells assessed as inhibition of cell growth by thymidine plus proliferation assay; format: functional, cell-based
MDA-MB-231 = assay: Antiproliferative activity against human MDA-MB-231 cells assessed as inhibition of cell growth incubated for 72 hrs by CCK-8 assay; details: MDA-MB-231, 72 h
HCT-8 = assay: Antiproliferative activity against human HCT-8 cells assessed as inhibition of cell growth incubated for 72 hrs by CCK-8 assay; details: HCT-8, 72 h
HCT-116 [2] = assay: Antiproliferative activity against human HCT-116 cells assessed as inhibition of cell growth by Celltiter-Glo luminescence assay; format: functional, cell-based
HCT-116 [3] = assay: Antiproliferative activity against human HCT-116 cells assessed as inhibition of cell growth incubated for 72 hrs by CCK-8 assay; details: HCT-116, 72 h
[4] = Drug localization in endoplasmic reticulum of human HCT-8 cells at 250 nM incubated for 8 hrs by ER-tracker red based laser scanning confocal microscopic analysis; format: ADME, cell-based; details: hct-8, 8 h, 0.25 µM
Summary of the method: (§1)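 HCT-8 (250 nM) and MDA-MB231 (500 nM) cells were seeded at 4 × 10^4 on slides for 24 h, then exposed to the probe for 8 h. After an HBSS wash, cells were stained with ER-Tracker Red for 20 min at 37 °C, washed twice with medium, and fixed in 4% formaldehyde for 2 min. Confocal imaging used probe ex 405/em 460 nm and tracker ex 587/em 615 nm.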

[5] = Drug uptake in human MDA-MB-231 cells incubated for 1 hrs by laser scanning confocal microscopic analysis; format: ADME, cell-based; details: mda-mb-231, 1 h, dose 0.25-2 µM
Summary of the method: (§2)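 MDA-MB231 cells were seeded at 6 × 10^4 on slides for 24 h in DMEM with 10% FBS. Cells were then PBS-washed twice, fixed in 4% formaldehyde for 2 min, and imaged by confocal microscopy (ex 405, em 460 nm).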

[6] = Drug uptake in human MDA-MB-231 cells measured after compound washout by laser scanning confocal microscopic analysis; format: ADME, cell-based
[7] = Drug localization in endoplasmic reticulum of human MDA-MB-231 cells at 500 nM incubated for 8 hrs by ER-tracker red based laser scanning confocal microscopic analysis; format: ADME, cell-based; details: mda-mb-231, 8 h, 0.5 µM; summary of the method: as §1
[8] = Drug uptake in human MDA-MB-231 cells at 1 uM by laser scanning confocal microscopic analysis; format: ADME, cell-based; details: mda-mb-231, 1 h, TDE = time-dependent effect, time < 60 min; summary of the method: as §2

SMILES | IC50 (MDA-MB-231) [nM] | IC50 (HCT-8) [nM] | IC50 (HCT-116 [3]) [nM] | further results
CC[C@H](C)[C@H]1C(=O)N[C@H](Cc2cc(Cl)c(O)c(Cl)c2)C(=O)N[C@@H](C(C)(C)O)C(=O)O[C@H](c2ccccc2)[C@H](C)/C=C/C=C(\C)[C@H](OC)C[C@@H]2O[C@@]2(C)C(=O)N1C | 15.2 | 10.9 | 4.2 | IC50 (HCT-116 [1]): 1.2 nM; IC50 (HCT-116 [2]): 2.6 nM
CC[C@H](C)[C@H]1C(=O)N[C@H](COC(=O)/C=C/c2ccccc2)C(=O)N[C@@H](C(C)(C)O)C(=O)O[C@H](c2ccccc2)[C@H](C)/C=C/C=C(\C)[C@H](OC)C[C@@H]2O[C@@]2(C)C(=O)N1C | 45.8 | 27.6 | 18.7 | 
CC[C@H](C)[C@H]1C(=O)N[C@H](COC(=O)c2cc3ccc(N(CC)CC)cc3oc2=O)C(=O)N[C@@H](C(C)(C)O)C(=O)O[C@H](c2ccccc2)[C@H](C)/C=C/C=C(\C)[C@H](OC)C[C@@H]2O[C@@]2(C)C(=O)N1C | 141 | 52.3 | 136 | Drug uptake [4]: Active; Drug uptake [5]: Dose-Dependent Effect; Drug uptake [6]: Active; Drug uptake [7]: Active; Drug uptake [8]: Tde
CCCCC(=O)OC[C@H]1NC(=O)[C@H]([C@@H](C)CC)N(C)C(=O)[C@]2(C)O[C@H]2C[C@@H](OC)/C(C)=C/C=C/[C@@H](C)[C@@H](c2ccccc2)OC(=O)[C@H](C(C)(C)O)NC1=O | 46.2 | 18.4 | 27.1 | 
CCCCCCCCCC(=O)OC[C@H]1NC(=O)[C@H]([C@@H](C)CC)N(C)C(=O)[C@]2(C)O[C@H]2C[C@@H](OC)/C(C)=C/C=C/[C@@H](C)[C@@H](c2ccccc2)OC(=O)[C@H](C(C)(C)O)NC1=O | 97.4 | 16.7 | 76.6 | 
C=CC(=O)OC[C@H]1NC(=O)[C@H]([C@@H](C)CC)N(C)C(=O)[C@]2(C)O[C@H]2C[C@@H](OC)/C(C)=C/C=C/[C@@H](C)[C@@H](c2ccccc2)OC(=O)[C@H](C(C)(C)O)NC1=O | 81.8 | 35.5 | 51.9 | 
CC[C@H](C)[C@H]1C(=O)N[C@H](COC(=O)/C=C/c2cc(F)cc(F)c2)C(=O)N[C@@H](C(C)(C)O)C(=O)O[C@H](c2ccccc2)[C@H](C)/C=C/C=C(\C)[C@H](OC)C[C@@H]2O[C@@]2(C)C(=O)N1C | 78.8 | 24.9 | 23.5 | 
CC[C@H](C)[C@H]1C(=O)N[C@H](COC(=O)CCC(=O)O)C(=O)N[C@@H](C(C)(C)O)C(=O)O[C@H](c2ccccc2)[C@H](C)/C=C/C=C(\C)[C@H](OC)C[C@@H]2O[C@@]2(C)C(=O)N1C | 52.6 | 115 | > 200 | 
CC[C@H](C)[C@H]1C(=O)N[C@H](COC(=O)C2CC2)C(=O)N[C@@H](C(C)(C)O)C(=O)O[C@H](c2ccccc2)[C@H](C)/C=C/C=C(\C)[C@H](OC)C[C@@H]2O[C@@]2(C)C(=O)N1C | 61.8 | 19.6 | 42.7 | 

More lines, main results first:

IC50 (MDA-MB-231) [nM] | IC50 (HCT-8) [nM] | IC50 (HCT-116 [3]) [nM] | SMILES | further results
43.5 | 2.9 | 29.8 | CC[C@H](C)[C@H]1C(=O)N[C@H](COC(=O)C2=CCC2)C(=O)N[C@@H](C(C)(C)O)C(=O)O[C@H](c2ccccc2)[C@H](C)/C=C/C=C(\C)[C@H](OC)C[C@@H]2O[C@@]2(C)C(=O)N1C | 
40.1 | 23.4 | 13.7 | CC[C@H](C)[C@H]1C(=O)N[C@H](COC(=O)c2ccccc2)C(=O)N[C@@H](C(C)(C)O)C(=O)O[C@H](c2ccccc2)[C@H](C)/C=C/C=C(\C)[C@H](OC)C[C@@H]2O[C@@]2(C)C(=O)N1C | 
20.7 | 44 | 37.7 | CC[C@H](C)[C@H]1C(=O)N[C@H](COC(=O)C2CCCCC2)C(=O)N[C@@H](C(C)(C)O)C(=O)O[C@H](c2ccccc2)[C@H](C)/C=C/C=C(\C)[C@H](OC)C[C@@H]2O[C@@]2(C)C(=O)N1C | 
32.3 | 57.4 | 10.3 | CC[C@H](C)[C@H]1C(=O)N[C@H](COC(=O)c2ccncc2)C(=O)N[C@@H](C(C)(C)O)C(=O)O[C@H](c2ccccc2)[C@H](C)/C=C/C=C(\C)[C@H](OC)C[C@@H]2O[C@@]2(C)C(=O)N1C | 
17 | 24.3 | 17.5 | CC[C@H](C)[C@H]1C(=O)N[C@H](COC(C)=O)C(=O)N[C@@H](C(C)(C)O)C(=O)O[C@H](c2ccccc2)[C@H](C)/C=C/C=C(\C)[C@H](OC)C[C@@H]2O[C@@]2(C)C(=O)N1C | 
20.6 | 60.5 | 2.9 | CC[C@H](C)[C@H]1C(=O)N[C@H](COC(=O)c2sc(C)nc2C)C(=O)N[C@@H](C(C)(C)O)C(=O)O[C@H](c2ccccc2)[C@H](C)/C=C/C=C(\C)[C@H](OC)C[C@@H]2O[C@@]2(C)C(=O)N1C | 
29.4 | 32.2 | 37.6 | CC[C@H](C)[C@H]1C(=O)N[C@H](CO)C(=O)N[C@@H](C(C)(C)O)C(=O)O[C@H](c2ccccc2)[C@H](C)/C=C/C=C(\C)[C@H](OC)C[C@@H]2O[C@@]2(C)C(=O)N1C | 
